Source: ChEMBL document CHEMBL3045650, “Design, synthesis, and 3D-QSAR analysis of novel 1,3,4-oxadiazol-2(3H)-ones as protoporphyrinogen oxidase inhibitors” (J Agric Food Chem, 2010)

What was measured:
[1] = system: Digitaria sanguinalis; experiment: Post-emergence herbicidal activity against Digitaria sanguinalis (hairy crabgrass) assessed as growth inhibition at emulsified concentrate of 150 g/ai ha after 15 days by greenhouse test; type: functional
In short: (§1)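 About 20 seeds sown 1–3 cm deep, grown at 15–30 °C and 50% RH. Monocot seedlings sprayed postemergence at the one-leaf stage with a 100 g/L emulsifiable concentrate (DMF/Tween-80) diluted in water, 150 g ai/ha. Untreated and solvent controls included. Visual rating at 15 days, three replicates.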

[2] = system: Echinochloa crus-galli; experiment: Post-emergence herbicidal activity against Echinochloa crus-galli (barnyard grass) assessed as growth inhibition at emulsified concentrate of 150 g/ai ha after 15 days by greenhouse test; type: functional; in short: as §1
[3] = system: Eclipta prostrata; experiment: Post-emergence herbicidal activity against Eclipta prostrata assessed as growth inhibition at emulsified concentrate of 75 g/ai ha after 15 days by greenhouse test; type: functional
In short: (§2)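 Compounds were made up as 100 g/L emulsifiable concentrates in DMF with Tween-80, then diluted in water. About 20 seeds were sown 1-3 cm deep in pots and grown in a greenhouse at 15-30 °C and 50% relative humidity. Sprays were applied postemergence at the two-leaf stage. Untreated and DMF + Tween-80 solvent controls were included. Injury was scored visually 15 days after treatment, with three replicates per treatment.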

[4] = system: Eclipta prostrata; experiment: Post-emergence herbicidal activity against Eclipta prostrata assessed as growth inhibition at emulsified concentrate of 37.5 g/ai ha after 15 days by greenhouse test; type: functional; in short: as §2
[5] = system: Rumex acetosa; experiment: Post-emergence herbicidal activity against Rumex acetosa assessed as growth inhibition at emulsified concentrate of 150 g/ai ha after 15 days by greenhouse test; type: functional
[6] = system: Rumex acetosa; experiment: Post-emergence herbicidal activity against Rumex acetosa assessed as growth inhibition at emulsified concentrate of 75 g/ai ha after 15 days by greenhouse test; type: functional
[7] = system: Rumex acetosa; experiment: Post-emergence herbicidal activity against Rumex acetosa assessed as growth inhibition at emulsified concentrate of 37.5 g/ai ha after 15 days by greenhouse test; type: functional
[8] = system: Amaranthus retroflexus; experiment: Post-emergence herbicidal activity against Amaranthus retroflexus assessed as growth inhibition at emulsified concentrate of 75 g/ai ha after 15 days by greenhouse test; type: functional; in short: as §2
[9] = system: Amaranthus retroflexus; experiment: Post-emergence herbicidal activity against Amaranthus retroflexus assessed as growth inhibition at emulsified concentrate of 37.5 g/ai ha after 15 days by greenhouse test; type: functional; in short: as §2
[10] = system: Cyperus iria; experiment: Post-emergence herbicidal activity against Cyperus iria assessed as growth inhibition at emulsified concentrate of 150 g/ai ha after 15 days by greenhouse test; type: functional
[11] = system: Cyperus iria; experiment: Post-emergence herbicidal activity against Cyperus iria assessed as growth inhibition at emulsified concentrate of 75 g/ai ha after 15 days by greenhouse test; type: functional
[12] = system: Cyperus iria; experiment: Post-emergence herbicidal activity against Cyperus iria assessed as growth inhibition at emulsified concentrate of 37.5 g/ai ha after 15 days by greenhouse test; type: functional
[13] = system: Abutilon theophrasti; experiment: Post-emergence herbicidal activity against Abutilon theophrasti (velvetleaf) assessed as growth inhibition at emulsified concentrate of 150 g/ai ha after 15 days by greenhouse test; type: functional
[14] = system: Abutilon theophrasti; experiment: Post-emergence herbicidal activity against Abutilon theophrasti (velvetleaf) assessed as growth inhibition at emulsified concentrate of 37.5 g/ai ha after 15 days by greenhouse test; type: functional
[15] = system: Abutilon theophrasti; experiment: Post-emergence herbicidal activity against Abutilon theophrasti (velvetleaf) assessed as growth inhibition at emulsified concentrate of 75 g/ai ha after 15 days by greenhouse test; type: functional
[16] = system: Polygonum humifusum; experiment: Post-emergence herbicidal activity against Polygonum humifusum assessed as growth inhibition at emulsified concentrate of 150 g/ai ha after 15 days by greenhouse test; type: functional
[17] = system: Polygonum humifusum; experiment: Post-emergence herbicidal activity against Polygonum humifusum assessed as growth inhibition at emulsified concentrate of 75 g/ai ha after 15 days by greenhouse test; type: functional
[18] = system: Polygonum humifusum; experiment: Post-emergence herbicidal activity against Polygonum humifusum assessed as growth inhibition at emulsified concentrate of 37.5 g/ai ha after 15 days by greenhouse test; type: functional
[19] = system: Brassica juncea; experiment: Post-emergence herbicidal activity against Brassica juncea assessed as growth inhibition at emulsified concentrate of 75 g/ai ha after 15 days by greenhouse test; type: functional; in short: as §2
[20] = system: Brassica juncea; experiment: Post-emergence herbicidal activity against Brassica juncea assessed as growth inhibition at emulsified concentrate of 37.5 g/ai ha after 15 days by greenhouse test; type: functional; in short: as §2
[21] = system: Eclipta prostrata; experiment: Post-emergence herbicidal activity against Eclipta prostrata assessed as growth inhibition at emulsified concentrate of 150 g/ai ha after 15 days by greenhouse test; type: functional
In short: (§3)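 About 20 seeds sown 1–3 cm deep, grown at 15–30 °C and 50% RH. Dicot seedlings sprayed postemergence at the two-leaf stage with a 100 g/L emulsifiable concentrate (DMF/Tween-80) diluted in water, 150 g ai/ha. Untreated and solvent controls included. Visual rating at 15 days, three replicates.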

[22] = system: Amaranthus retroflexus; experiment: Post-emergence herbicidal activity against Amaranthus retroflexus assessed as growth inhibition at emulsified concentrate of 150 g/ai ha after 15 days by greenhouse test; type: functional; in short: as §3
[23] = system: Brassica juncea; experiment: Post-emergence herbicidal activity against Brassica juncea assessed as growth inhibition at emulsified concentrate of 150 g/ai ha after 15 days by greenhouse test; type: functional; in short: as §3
[24] = system: Poa annua; experiment: Post-emergence herbicidal activity against Poa annua assessed as growth inhibition at emulsified concentrate of 150 g/ai ha after 15 days by greenhouse test; type: functional; in short: as §1
[25] = molecular target: T1, Protoporphyrinogen oxidase (Homo sapiens, UniProt P50336); experiment: Inhibition of Homo sapiens (human) recombinant protoporphyrinogen oxidase expressed in Escherichia coli JM109 assessed as oxidation of protoporphyrinogen IX substrate by fluorescence assay
T1 sequence (P50336 whole entry): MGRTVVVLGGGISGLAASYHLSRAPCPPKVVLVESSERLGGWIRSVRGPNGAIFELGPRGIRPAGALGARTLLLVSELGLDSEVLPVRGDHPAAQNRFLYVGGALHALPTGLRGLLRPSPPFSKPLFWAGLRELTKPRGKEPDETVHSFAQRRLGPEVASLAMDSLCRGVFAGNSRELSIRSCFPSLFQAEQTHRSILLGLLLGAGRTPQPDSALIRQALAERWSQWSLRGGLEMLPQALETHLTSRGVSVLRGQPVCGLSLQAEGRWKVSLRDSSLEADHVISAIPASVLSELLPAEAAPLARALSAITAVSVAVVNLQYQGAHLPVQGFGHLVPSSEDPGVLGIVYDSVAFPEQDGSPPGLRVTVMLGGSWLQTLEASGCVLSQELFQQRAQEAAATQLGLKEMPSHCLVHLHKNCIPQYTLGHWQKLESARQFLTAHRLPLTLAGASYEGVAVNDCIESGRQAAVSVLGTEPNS

Compound | inhibition (INH) [1] [%] | inhibition (INH) [2] [%] | inhibition (INH) [3] [%] | inhibition (INH) [4] [%] | inhibition (INH) [5] [%] | inhibition (INH) [6] [%] | inhibition (INH) [7] [%] | inhibition (INH) [8] [%] | inhibition (INH) [9] [%] | inhibition (INH) [10] [%] | inhibition (INH) [11] [%] | inhibition (INH) [12] [%] | inhibition (INH) [13] [%] | inhibition (INH) [14] [%] | inhibition (INH) [15] [%] | inhibition (INH) [16] [%] | inhibition (INH) [17] [%] | inhibition (INH) [18] [%] | inhibition (INH) [19] [%] | inhibition (INH) [20] [%] | other results
CCOC(=O)CSc1nc2cc(-n3nc(C(C)(C)C)oc3=O)c(F)cc2s1 | 0 | 0 | 0 | 0 | 70 | 50 | 50 | 50 | 50 | 70 | 70 | 60 | 0 | 0 | 0 | 80 | 70 | 70 | 50 | 0 | inhibition (INH) [21]: 50%; inhibition (INH) [22]: 90%; inhibition (INH) [23]: 50%; inhibition (INH) [24]: 0%; Ki [25]: 1.58 µM
CCOC(=O)C(C)Sc1nc2cc(-n3nc(C(C)(C)C)oc3=O)c(Cl)cc2s1 (stereo not given) | 0 | 0 | 40 | 0 | 60 | 30 | 0 | 100 | 60 | 70 | 60 | 60 | 0 | 0 | 0 | 70 | 60 | 40 | 0 | 0 | inhibition (INH) [21]: 70%; inhibition (INH) [22]: 100%; inhibition (INH) [23]: 50%; inhibition (INH) [24]: 0%; Ki [25]: 1.69 µM
CCOC(=O)CCSc1nc2cc(-n3nc(C(C)(C)C)oc3=O)c(Cl)cc2s1 | 0 | 0 | 60 | 50 | 70 | 70 | 60 | 60 | 50 | 60 | 50 | 40 | 0 | 0 | 0 | 70 | 70 | 70 | 60 | 60 | inhibition (INH) [21]: 60%; inhibition (INH) [22]: 80%; inhibition (INH) [23]: 70%; inhibition (INH) [24]: 0%; Ki [25]: 0.25 µM
COC(=O)CSc1nc2cc(-n3nc(C(C)(C)C)oc3=O)c(Br)cc2s1 | 0 | 0 | 0 | 0 | 60 | 50 | 40 | 60 | 50 | 50 | 40 | 40 | 0 | 0 | 0 | 70 | 70 | 60 | 0 | 0 | inhibition (INH) [21]: 0%; inhibition (INH) [22]: 80%; inhibition (INH) [23]: 0%; inhibition (INH) [24]: 0%; Ki [25]: 7.46 µM
